Assays:
HT-29 = experiment: Antiproliferative activity against human HT-29 cells after 48 hrs by MTT assay; type: functional, cell-based; conditions: HT-29, 48 h
In short: (§1)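 MTT antiproliferative screen on human colorectal adenocarcinoma HT-29 and breast cancer MDA-MB-231 cells. Cell growth inhibition IC50 was read from the dose-response curve.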

MDA-MB-231 = experiment: Antiproliferative activity against human MDA-MB-231 cells after 48 hrs by MTT assay; type: functional, cell-based; conditions: MDA-MB-231, 48 h; in short: as §1
[1] = molecular target: Dihydroorotate dehydrogenase (quinone), mitochondrial (Homo sapiens, UniProt Q02127); experiment: Inhibition of human recombinant N-terminal His-tagged DHODH (31 to 395 residues) expressed in Escherichia coli using DHO as substrate measured after 20 mins by DCPI dye-based assay
Sequence of Dihydroorotate dehydrogenase (quinone), mitochondrial (Q02127 whole entry, the tested form may be a part): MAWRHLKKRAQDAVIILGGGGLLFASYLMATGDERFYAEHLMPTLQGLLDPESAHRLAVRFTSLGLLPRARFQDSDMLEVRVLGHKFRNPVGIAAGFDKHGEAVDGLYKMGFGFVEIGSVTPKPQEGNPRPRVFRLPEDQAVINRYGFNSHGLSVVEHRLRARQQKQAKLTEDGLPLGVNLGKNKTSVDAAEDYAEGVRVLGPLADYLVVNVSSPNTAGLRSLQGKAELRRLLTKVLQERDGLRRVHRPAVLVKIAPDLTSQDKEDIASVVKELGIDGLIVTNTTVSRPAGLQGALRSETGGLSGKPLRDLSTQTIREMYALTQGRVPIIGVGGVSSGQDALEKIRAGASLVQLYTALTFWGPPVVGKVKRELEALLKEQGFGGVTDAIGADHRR

| IC50 (HT-29) | IC50 (MDA-MB-231) | IC50 [1] | Structure (SMILES) |
| --- | --- | --- | --- |
| > 100 µM | > 100 µM | – | COc1ccc(-c2cc(COCc3ccccc3)c3cc(C)ccc3n2)cc1 |
| 16.8 µM | > 100 µM | 1.22 µM | Clc1ccc(-c2cc(COCc3ccccc3)c3cc(Cl)c(Cl)cc3n2)cc1 |
| 48.7 µM | > 100 µM | 7.48 µM | O=C(OCc1ccccc1)c1cc(-c2ccc(Cl)cc2)nc2cc(Cl)c(Cl)cc12 |
| > 100 µM | > 100 µM | 15.5 µM | COc1ccc(-c2cc(COCc3ccccc3)c3cc(Cl)c(Cl)cc3n2)cc1 |
| > 100 µM | > 100 µM | 13.4 µM | Cc1ccc2nc(-c3ccc(F)cc3)cc(COCc3ccccc3)c2c1 |
| > 100 µM | > 100 µM | – | Cc1ccc2nc(-c3ccc(Cl)cc3)cc(COCc3ccccc3)c2c1 |
| 42.2 µM | 39.2 µM | 3.34 µM | COc1ccc(-c2cc(C(=O)OCc3ccccc3)c3cc(Cl)c(Cl)cc3n2)cc1 |

Continued, compound first:

| Structure (SMILES) | IC50 (HT-29) | IC50 (MDA-MB-231) | IC50 [1] |
| --- | --- | --- | --- |
| CC(=O)O[C@H]1C(=O)[C@@]2(C)[C@H]([C@H](OC(=O)c3ccccc3)[C@]3(O)C[C@H](OC(=O)[C@H](O)[C@@H](NC(=O)c4ccccc4)c4ccccc4)C(C)=C1C3(C)C)[C@]1(OC(C)=O)CO[C@@H]1C[C@@H]2O [PACLITAXEL] | 14.6 µM | 13.2 µM | – |
| Cc1c(-c2ccc(-c3ccccc3F)cc2)nc2ccc(F)cc2c1C(=O)O [BREQUINAR SODIUM] | 14 µM | 12.5 µM | – |
| Cc1ccc2nc(-c3ccc(Cl)cc3)cc(C(=O)OCc3ccccc3)c2c1 | > 100 µM | > 100 µM | 7.37 µM |
| Cc1ccc2nc(-c3ccc(F)cc3)cc(C(=O)OCc3ccccc3)c2c1 | 15.1 µM | 13.2 µM | 1.56 µM |
| COc1ccc(-c2cc(C(=O)OCc3ccccc3)c3cc(C)ccc3n2)cc1 | 17.3 µM | 20.5 µM | 1.96 µM |

From ChEMBL document CHEMBL4422683, “Synthesis of 2-,4,-6-, and/or 7-substituted quinoline derivatives as human dihydroorotate dehydrogenase (hDHODH) inhibitors and anticancer agents: 3D QSAR-assisted design” (Bioorg Med Chem Lett, 2019)
